# Key:
# [1] = system: Rattus norvegicus; assay: Minimum effective dose required for inhibition of serotonin uptake was determined by PCA method in rat by peroral administration; assay type: functional; conditions: po, read-out: MED
# In short: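 Fasted male Sprague–Dawley rats (160–200 g) given test compound orally in water (10 mL/kg) 15 min before p-chloroamphetamine 3 mg/kg ip. Forebrain taken 3 h later, extracted in acidified butanol then heptane/0.1 N HCl. Serotonin in aqueous phase measured fluorometrically after o-phthalaldehyde condensation (excitation 360 nm). Minimum effective dose reported.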
# [2] = target: T1, Adrenergic receptor alpha-2 (Rattus norvegicus, UniProt P22086+P19328+P22909); assay: Ability to displace [3H]clonidine from alpha-2 adrenergic receptor in rat brain homogenates in vitro; assay type: tissue-based
# T1 sequence (P22086 whole entry): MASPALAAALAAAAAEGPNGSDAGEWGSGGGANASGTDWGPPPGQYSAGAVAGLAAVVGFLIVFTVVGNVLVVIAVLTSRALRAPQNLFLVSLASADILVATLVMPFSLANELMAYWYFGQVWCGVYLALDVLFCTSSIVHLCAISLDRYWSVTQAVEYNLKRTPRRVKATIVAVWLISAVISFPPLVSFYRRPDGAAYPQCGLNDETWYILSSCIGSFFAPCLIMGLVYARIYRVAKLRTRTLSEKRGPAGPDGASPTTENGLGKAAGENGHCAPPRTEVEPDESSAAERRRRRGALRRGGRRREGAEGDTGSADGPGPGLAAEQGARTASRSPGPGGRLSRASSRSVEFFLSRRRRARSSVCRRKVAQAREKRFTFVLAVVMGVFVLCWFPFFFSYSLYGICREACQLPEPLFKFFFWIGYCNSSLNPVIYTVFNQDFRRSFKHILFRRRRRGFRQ
# T1 sequence (P19328 whole entry): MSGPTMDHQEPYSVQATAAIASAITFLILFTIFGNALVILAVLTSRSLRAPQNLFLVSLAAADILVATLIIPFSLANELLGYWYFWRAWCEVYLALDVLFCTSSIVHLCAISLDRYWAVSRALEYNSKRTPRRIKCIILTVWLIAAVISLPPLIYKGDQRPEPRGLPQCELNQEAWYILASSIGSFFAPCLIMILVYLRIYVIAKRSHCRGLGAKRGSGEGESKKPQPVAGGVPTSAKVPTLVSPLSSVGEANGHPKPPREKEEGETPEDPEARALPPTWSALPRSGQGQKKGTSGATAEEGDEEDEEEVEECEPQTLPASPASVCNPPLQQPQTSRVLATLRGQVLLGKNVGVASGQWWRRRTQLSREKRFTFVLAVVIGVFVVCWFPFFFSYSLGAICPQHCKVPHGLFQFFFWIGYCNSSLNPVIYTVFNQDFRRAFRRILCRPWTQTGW
# T1 sequence (P22909 whole entry): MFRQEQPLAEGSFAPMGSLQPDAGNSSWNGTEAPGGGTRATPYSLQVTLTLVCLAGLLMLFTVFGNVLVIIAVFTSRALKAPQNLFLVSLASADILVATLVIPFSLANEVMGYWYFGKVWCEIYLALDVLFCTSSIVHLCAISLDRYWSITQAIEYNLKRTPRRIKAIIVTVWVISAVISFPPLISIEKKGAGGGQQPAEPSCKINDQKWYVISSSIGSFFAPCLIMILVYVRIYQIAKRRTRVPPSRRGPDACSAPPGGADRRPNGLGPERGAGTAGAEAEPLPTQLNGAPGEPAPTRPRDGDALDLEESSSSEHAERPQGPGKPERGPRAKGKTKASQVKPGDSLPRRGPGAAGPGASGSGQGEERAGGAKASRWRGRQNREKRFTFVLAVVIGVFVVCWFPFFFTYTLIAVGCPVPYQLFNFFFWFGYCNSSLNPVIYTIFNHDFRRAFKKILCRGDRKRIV
# [3] = target: T2, Adrenergic receptor alpha-1 (Rattus norvegicus, UniProt P15823+P23944+P43140); assay: In vitro antagonistic activity against alpha-1 adrenergic receptor in isolated unstimulated rat vas deferens (methoxamine-induced contractions)
# T2 sequence (P15823 whole entry): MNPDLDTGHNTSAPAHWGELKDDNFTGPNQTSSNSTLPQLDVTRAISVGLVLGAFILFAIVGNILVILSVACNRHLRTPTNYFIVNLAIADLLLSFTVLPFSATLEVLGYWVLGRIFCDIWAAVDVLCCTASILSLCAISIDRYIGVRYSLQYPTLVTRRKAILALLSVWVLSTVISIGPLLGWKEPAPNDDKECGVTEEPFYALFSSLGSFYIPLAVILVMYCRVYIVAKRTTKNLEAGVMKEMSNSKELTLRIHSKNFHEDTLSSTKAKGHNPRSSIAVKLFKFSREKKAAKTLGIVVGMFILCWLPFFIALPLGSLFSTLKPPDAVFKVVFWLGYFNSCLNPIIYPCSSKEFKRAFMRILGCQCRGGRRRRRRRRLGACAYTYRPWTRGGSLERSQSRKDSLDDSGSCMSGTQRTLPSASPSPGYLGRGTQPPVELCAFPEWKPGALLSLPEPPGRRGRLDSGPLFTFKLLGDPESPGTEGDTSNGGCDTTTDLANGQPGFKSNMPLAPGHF
# T2 sequence (P23944 whole entry): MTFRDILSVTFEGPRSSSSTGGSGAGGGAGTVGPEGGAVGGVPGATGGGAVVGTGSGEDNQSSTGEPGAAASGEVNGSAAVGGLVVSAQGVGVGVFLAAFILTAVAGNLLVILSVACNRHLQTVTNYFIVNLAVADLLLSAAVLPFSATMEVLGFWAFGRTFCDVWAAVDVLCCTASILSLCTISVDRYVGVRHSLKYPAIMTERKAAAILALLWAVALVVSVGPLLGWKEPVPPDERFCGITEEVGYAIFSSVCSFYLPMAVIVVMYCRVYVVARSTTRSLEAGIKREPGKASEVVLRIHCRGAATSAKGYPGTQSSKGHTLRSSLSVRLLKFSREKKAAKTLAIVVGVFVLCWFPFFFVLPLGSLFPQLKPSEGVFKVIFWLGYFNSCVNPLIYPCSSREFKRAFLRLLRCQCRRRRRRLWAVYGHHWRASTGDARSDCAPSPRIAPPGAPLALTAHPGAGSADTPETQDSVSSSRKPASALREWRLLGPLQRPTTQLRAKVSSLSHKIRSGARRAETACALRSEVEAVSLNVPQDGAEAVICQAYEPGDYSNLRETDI
# T2 sequence (P43140 whole entry): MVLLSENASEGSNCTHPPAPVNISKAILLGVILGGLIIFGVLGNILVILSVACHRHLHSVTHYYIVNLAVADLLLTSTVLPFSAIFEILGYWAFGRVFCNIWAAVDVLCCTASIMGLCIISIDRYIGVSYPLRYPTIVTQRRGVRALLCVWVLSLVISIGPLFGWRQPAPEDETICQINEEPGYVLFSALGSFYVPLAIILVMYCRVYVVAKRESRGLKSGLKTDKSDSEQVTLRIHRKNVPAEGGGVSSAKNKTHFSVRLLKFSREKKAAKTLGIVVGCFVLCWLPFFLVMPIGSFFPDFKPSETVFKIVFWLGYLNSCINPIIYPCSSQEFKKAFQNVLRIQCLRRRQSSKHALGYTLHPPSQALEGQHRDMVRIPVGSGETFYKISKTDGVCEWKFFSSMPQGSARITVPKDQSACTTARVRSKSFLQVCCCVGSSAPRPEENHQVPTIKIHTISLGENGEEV
Structure (SMILES),minimal effective dose [1] [mg/kg],Ki [2] [nM],pA2 [3]
CC1=C(CC2=NCCN2)CCc2ccccc21.Cl,30,12,7.08
C1=C(CC2=NCCN2)CCc2ccccc21.Cl [NAPAMEZOLE HYDROCHLORIDE],30,23,6.87
